The values below come from ChEMBL document CHEMBL3739336, “Identification of dual PPARα/γ agonists and their effects on lipid metabolism” (Bioorg Med Chem, 2015).

In data set [1] the target is T1, Peroxisome proliferator-activated receptor alpha (Homo sapiens) (UniProt Q07869).
T1 sequence (whole entry): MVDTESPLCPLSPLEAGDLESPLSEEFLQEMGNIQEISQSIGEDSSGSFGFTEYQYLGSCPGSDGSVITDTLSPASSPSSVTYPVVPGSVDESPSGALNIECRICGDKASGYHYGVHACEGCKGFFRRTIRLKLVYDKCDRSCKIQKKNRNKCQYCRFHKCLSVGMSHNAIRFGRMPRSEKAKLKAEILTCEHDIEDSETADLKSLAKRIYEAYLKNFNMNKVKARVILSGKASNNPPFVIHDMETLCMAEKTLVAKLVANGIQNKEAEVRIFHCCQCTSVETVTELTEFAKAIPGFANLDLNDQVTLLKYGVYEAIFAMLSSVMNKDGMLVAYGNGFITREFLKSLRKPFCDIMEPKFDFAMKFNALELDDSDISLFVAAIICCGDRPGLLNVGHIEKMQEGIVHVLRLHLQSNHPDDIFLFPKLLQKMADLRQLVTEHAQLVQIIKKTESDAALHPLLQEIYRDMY
The data set can be described thus: Agonist activity at PPARalpha in human HuH7 cells assessed as increase of fatty acid oxidation by measuring CO2 production using […] at 20 uM after 18 hrs by scintillation counting. The class given is cell-based. As to conditions: Huh-7.

Data set [2] can be described thus: in vitro. As to conditions: human, HEK293 cells.
The target of data set [3] is Peroxisome proliferator-activated receptor (Homo sapiens) (UniProt P37231+Q07869+Q03181). In words: Agonist activity at PPAR in human THP1 cells assessed as induction of ABCG1 expression at 20 uM after 24 hrs by Western blot analysis relative to control. Particulars: THP-1. It is filed as cell-based. For orientation: In western blotting, separated proteins are transferred to a membrane and probed.

The target in data set [4] is T2, Peroxisome proliferator-activated receptor gamma (Mus musculus) (UniProt P37238).
T2 sequence (whole entry): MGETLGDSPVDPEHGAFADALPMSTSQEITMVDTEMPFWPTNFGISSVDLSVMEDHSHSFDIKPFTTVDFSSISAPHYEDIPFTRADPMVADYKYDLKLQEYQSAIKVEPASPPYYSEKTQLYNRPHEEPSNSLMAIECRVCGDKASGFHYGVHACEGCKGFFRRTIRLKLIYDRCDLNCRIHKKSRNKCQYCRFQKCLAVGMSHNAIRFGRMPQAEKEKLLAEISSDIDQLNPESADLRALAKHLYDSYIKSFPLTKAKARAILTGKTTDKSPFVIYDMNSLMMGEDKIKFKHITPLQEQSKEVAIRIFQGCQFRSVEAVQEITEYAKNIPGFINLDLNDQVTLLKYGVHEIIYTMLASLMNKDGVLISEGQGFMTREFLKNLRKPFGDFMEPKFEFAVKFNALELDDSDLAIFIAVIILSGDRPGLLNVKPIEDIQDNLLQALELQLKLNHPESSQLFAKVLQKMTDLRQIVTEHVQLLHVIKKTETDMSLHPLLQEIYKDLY
The data set can be described thus: Agonist activity at PPARgamma in mouse 3T3-L1 cells assessed as increase of triacylglycerol accumulation at 20 uM after 18 hrs by ORO staining. The class given is cell-based. Summed up:
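Differentiated 3T3-L1 adipocytes on coverslips, treated for 18 h (overnight) with 20 μM or 25 μM. Cells fixed in 4% PFA, rinsed in 60% isopropanol, stained 10 min with Oil Red O (0.5% stock diluted 6/4 in water), then imaged by microscopy for neutral lipid.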

The target in data set [5] is T1, Peroxisome proliferator-activated receptor alpha (Homo sapiens). In words: Agonist activity at PPARalpha in human HuH7 cells assessed as increase of CPT1alpha expression at 20 uM by Western blotting relative to control. The class given is cell-based. As to conditions: Huh-7. Summed up:
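HuH7 hepatoma cells (DMEM/F-12, 10% FCS) incubated overnight ± 20 μM. Whole-cell lysates run on 12% SDS-PAGE and immunoblotted for CPT1α with HRP secondary and ECL. Band intensity normalised to actin; mean ± SEM, n = 3.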

Each structure is given as a SMILES string. The source made the active and inactive calls. No cut-off for these calls is given here.

Sequence of Peroxisome proliferator-activated receptor (Homo sapiens) (P37231 whole entry, looked up, one chain of several): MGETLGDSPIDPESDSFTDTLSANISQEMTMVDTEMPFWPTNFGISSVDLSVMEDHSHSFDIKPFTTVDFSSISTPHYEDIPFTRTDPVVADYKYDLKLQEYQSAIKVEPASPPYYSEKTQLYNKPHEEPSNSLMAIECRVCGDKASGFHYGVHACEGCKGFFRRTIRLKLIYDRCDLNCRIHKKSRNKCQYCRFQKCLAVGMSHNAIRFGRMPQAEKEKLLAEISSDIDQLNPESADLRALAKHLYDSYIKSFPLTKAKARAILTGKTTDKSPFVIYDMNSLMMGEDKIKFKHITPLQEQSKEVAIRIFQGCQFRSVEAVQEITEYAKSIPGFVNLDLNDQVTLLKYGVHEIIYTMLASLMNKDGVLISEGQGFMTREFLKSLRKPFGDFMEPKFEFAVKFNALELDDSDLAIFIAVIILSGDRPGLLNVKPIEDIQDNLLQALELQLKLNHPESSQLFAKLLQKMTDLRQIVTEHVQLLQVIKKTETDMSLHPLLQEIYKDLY
Sequence of Peroxisome proliferator-activated receptor (Homo sapiens) (Q03181 whole entry, looked up, one chain of several): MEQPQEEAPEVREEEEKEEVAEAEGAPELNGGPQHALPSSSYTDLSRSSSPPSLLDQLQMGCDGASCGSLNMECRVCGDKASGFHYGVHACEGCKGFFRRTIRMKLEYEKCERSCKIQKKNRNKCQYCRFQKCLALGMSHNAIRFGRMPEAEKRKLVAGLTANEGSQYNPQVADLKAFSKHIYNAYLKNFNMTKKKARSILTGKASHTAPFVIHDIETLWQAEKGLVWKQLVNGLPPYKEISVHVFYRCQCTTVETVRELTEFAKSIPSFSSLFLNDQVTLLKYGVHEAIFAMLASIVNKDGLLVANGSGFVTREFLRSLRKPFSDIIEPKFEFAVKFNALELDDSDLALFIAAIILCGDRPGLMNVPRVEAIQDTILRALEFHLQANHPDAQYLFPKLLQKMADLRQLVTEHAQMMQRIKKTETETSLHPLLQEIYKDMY

As for `Cc1cccc(Nc2cc(Cl)nc(SCC(=O)O)n2)c1C` [PIRINIXIC ACID], in data set [1], the outcome was Active. Moreover, the inhibition (in general, the percentage by which the read-out fell short of the control) at 100 µM in data set [2] is under 5%. In data set [2], `CN(CCOc1ccc(CC2SC(=O)NC2=O)cc1)c1ccccn1` (stereo not given) [ROSIGLITAZONE] gave an inhibition at 100 µM of under 5%.

As to `COc1ccc2c(=O)c(-c3ccccc3)coc2c1C`, the outcome in data set [3] was inactive. On to `Cn1c(Cc2ccccc2)nn(CN2CCC(c3ccccc3)CC2)c1=S`, for which, in data set [3], the fold change (FC) is 3.

On to `CCOc1ccc2c(=O)c(-c3ccccc3)coc2c1C`, for which the outcome in data set [3] was inactive.

Take `CCN(CC)c1ccc(NC(=O)c2ccccc2OCC(=O)N2CCc3ccccc32)cc1`: the result in data set [1] was Active. Also, the fold change (FC) in data set [3] is 3; in data set [5] it was over 2. Moreover, the Activity in data set [4] is 20%.
